# Measurements from different studies.
# PDE4D: 3',5'-cyclic-AMP phosphodiesterase 4D (PDE4D, Homo sapiens, UniProt Q08499)
# CDK7 with cyclin H: Cyclin-dependent kinase 7, with cyclin H (CDK7, Homo sapiens, UniProt P50613)
# HTR1B: 5-hydroxytryptamine receptor 1B (HTR1B, Homo sapiens, UniProt P28222)
# HMGCR: 3-hydroxy-3-methylglutaryl-coenzyme A reductase (HMGCR, Homo sapiens, UniProt P04035)
Compound,target,effect on,action,method,concentration,setting,inhibition [%]
COc1cc(Nc2ncc(F)c(Nc3ccc4c(n3)NC(=O)C(C)(C)O4)n2)cc(OC)c1OC,"Serine/threonine-protein kinase MAK (MAK, Homo sapiens, UniProt P20794)",binding,,competition with immobilised ligand,10 µM,,0
O=C(O)CCCCCCCC(=O)O,PDE4D,enzyme activity,inhibitor,radiometric,50 µM,,47.1
C=C[C@H]1CN2CC[C@H]1C[C@H]2[C@H](O)c1ccnc2ccccc12,CDK7 with cyclin H,enzyme activity,inhibitor,ADP detection,10 µM,,-25.5
COc1cc2c3c(c1OC)-c1cc4c(cc1CC3N(C)CC2)OCO4 (racemic),HTR1B,ligand displacement,,radioligand,10 µM,,100
O=C1C[C@@H](c2ccc(O[C@@H]3O[C@H](CO)[C@@H](O)[C@H](O)[C@H]3O)cc2)Oc2cc(O)ccc21,PDE4D,enzyme activity,inhibitor,radiometric,50 µM,,14
COCc1c(-c2cc3cc(C)cc(OC)c3s2)c2c(N)ncnn2c1CN1CCNC(=O)C1,HMGCR,enzyme activity,inhibitor,,10 µM,,1
CCOC(=O)C1=C(C)NC(c2ccccc2)=C(C(=O)OCc2ccccc2)C1C#Cc1ccccc1 (stereo not drawn),"Adenosine receptor A2a (Adora2a, Mus musculus, UniProt Q60613)",ligand displacement,,radioligand,10 µM,cell membranes,0
COc1cc2c(c(OC)c1OC)-c1ccc(OC)c(=O)cc1[C@@H](NC(C)=O)CC2,CDK7 with cyclin H,enzyme activity,inhibitor,ADP detection,10 µM,,-0.4
C=C(C)[C@@H]1CC=C2C(=CC[C@]3(C)[C@@H]([C@@H](CCC=C(C)C)C(=O)O)[C@H](O)C[C@@]23C)[C@@]1(C)CCC(=O)O,PDE4D,enzyme activity,inhibitor,radiometric,5 µM,,54.3
CC[C@@]1(O)C(=O)OCc2c1cc1n(c2=O)Cc2cc3ccccc3nc2-1,CDK7 with cyclin H,enzyme activity,inhibitor,ADP detection,10 µM,,20.7
O=C(Nc1cccnn1)N1CCN([C@@H]2CCOc3cc(C(F)(F)F)ccc32)CC1,PDE4D,enzyme activity,inhibitor,,20 µM,,1
COC(=O)c1cc(O)c(O)c(O)c1,PDE4D,enzyme activity,inhibitor,radiometric,50 µM,,-5.1
CN1CCc2cc3c(cc2[C@H]1[C@@H]1OC(=O)c2c1ccc1c2OCO1)OCO3,CDK7 with cyclin H,enzyme activity,inhibitor,ADP detection,10 µM,,22
Clc1ccc2c(C3CCN(CCc4c[nH]c5ccccc45)CC3)c[nH]c2c1,HTR1B,ligand displacement,,radioligand,10 µM,,100
COc1c2ccoc2cc2oc(=O)ccc12,CDK7 with cyclin H,enzyme activity,inhibitor,ADP detection,10 µM,,-13.6
O=C(O)CC(O)(CC(=O)O)C(=O)O,PDE4D,enzyme activity,inhibitor,radiometric,50 µM,,99.2
Cn1cc(-c2cccc(N3CCc4c(sc5c4CC(C)(C)C5)C3=O)c2CO)cc(Nc2ccncn2)c1=O,"Protein kinase C gamma type (PRKCG, Homo sapiens, UniProt P05129)",enzyme activity,inhibitor,,1 µM,,-1
C[C@@H]1CC[C@@]2(NC1)O[C@H]1C[C@H]3[C@@H]4CC=C5C[C@@H](O)CC[C@]5(C)[C@H]4CC[C@]3(C)[C@H]1[C@@H]2C,CDK7 with cyclin H,enzyme activity,inhibitor,ADP detection,10 µM,,22.4
CCN(CC)CCCC[C@H](NC(=O)[C@H](CC(C)C)NC(=O)[C@H](C)NC(=O)[C@H](Cc1ccccc1)NC(=O)c1ccc(C(C)(C)C)cc1)C(=O)N[C@@H](CO)C(=O)OC,"Prostaglandin E2 receptor EP4 subtype (PTGER4, Homo sapiens, UniProt P35408)",ligand displacement,,radioligand,10 µM,,5
O=c1c(O[C@@H]2O[C@H](CO)[C@@H](O)[C@H](O)[C@H]2O)c(-c2ccc(O)cc2)oc2cc(O)cc(O)c12,PDE4D,enzyme activity,inhibitor,radiometric,50 µM,,20.2
c1ccc(C(NCCNC(c2ccccc2)c2ccccc2)c2ccccc2)cc1,HMGCR,enzyme activity,inhibitor,,10 µM,,-2
O=C(/C=C/c1ccc(O)cc1)c1ccc(O)cc1O,PDE4D,enzyme activity,inhibitor,radiometric,50 µM,,52
C#Cc1n[nH]c2c(-c3cn(C(C)c4ccccn4)c(=O)[nH]c3=O)cc(F)cc12 (stereo not drawn),"Tyrosine-protein kinase SYK (SYK, Homo sapiens, UniProt P43405)",enzyme activity,inhibitor,,1 µM,,-7.5
O=c1c(O)c(-c2ccc(O)c(O)c2)oc2cc(O)cc(O)c12,PDE4D,enzyme activity,inhibitor,radiometric,50 µM,,100
C[C@H](C(=O)N[C@H]1COc2ccccc2[C@@H]1S(C)(=O)=O)c1ccc(F)cc1,"Phospholipase A2, major isoenzyme (PLA2G1B, Sus scrofa, UniProt P00592)",cell-free assay,inhibitor,,10 µM,,-6
COc1cc([C@@H]2c3cc4c(cc3[C@H](O)[C@H]3COC(=O)[C@H]23)OCO4)cc(OC)c1OC,CDK7 with cyclin H,enzyme activity,inhibitor,ADP detection,10 µM,,17.2
CN(C)C(=O)COC(=O)Cc1ccc(OC(=O)c2ccc(NC(=N)N)cc2)cc1,"Prothrombin (F2, Homo sapiens, UniProt P00734)",enzyme activity,inhibitor,,50 µM,,99.1
